RAM network inh: inhibitors of the yeast RAM network; S. cerevisiae dse1pr::URA3 reporter, 5-FOA growth OD615, 2 d; analog-sensitive cbk1-as2 kinase mutant strain; inhibition, % at 50 µM; actives 1.8% (n = 190,000); AID 868;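 active means inhibition above a set limit, 3 SD over mean compound inhibition, cut at about 8.4% in these data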;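 further: 0% = DMSO-only wells with no growth and 100% = 10 µM 1-NA-PP1 full growth; inhibition rescues growth on 5-FOA so higher OD means more RAM inhibition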
WT yeast gro inh: growth inhibition of WT yeast, mitochondrial fusion screen; inhibition, % at 10 µM; mitochondrial fusion phenotypic screen, WT strain; AID 1362; actives 2.1% (n = 190,000); in the data active means inhibition above about 58%; tested in S. cerevisiae
Yeast growth inh: yeast BB579 growth reduction in restrictive medium; actives 0.51% (n = 140,000); inhibition, % at 10 µM; AID 804; S. cerevisiae BB579 growth, OD615, 48 h;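 active means inhibition above a set limit, 3 SD over the mean compound inhibition, cut at about 44% in these data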
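Detection: OD615 turbidity measurement; Material: Saccharomyces cerevisiae DeaD strain BB579, replicative lifespan model yeast; Timing: 48 h exposure, 30 °C; Doses: single 10 µM dose; Medium: CSMM-D restrictive synthetic medium containing dextrose (glucose); Controls: amphotericin B at 10 µg/mL as positive control.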
Yeast lifespan up: extends the lifespan of yeast; AID 775; actives 0.68% (n = 130,000); inhibition of the nicotinamide effect, % at 10 µM; S. cerevisiae growth with nicotinamide, OD615; deaD strain in restrictive glucose medium;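 active means inhibition above a set limit, placed 3 SD over the median of all compounds, cut at about 26% in these data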;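 further: 0% = nicotinamide-treated wells and 100% = cells grown without nicotinamide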
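Test system – modified budding yeast, DeaD strain · Compound – single dose 10 µM compound, 0.25% DMSO · Times – culture preincubation 4 h, compound exposure 48 h, both 30 °C · Detection – optical density (absorbance) at 615 nm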
KCC2 mod: modulates chloride dependent transport by human KCC2; Q9H2X9; KCC2 cells, thallium flux FluoZin-2 fluorescence; B-score of Tl+ flux slope (higher = more flux/activation; lower = inhibition) at 10 µM; actives 2.2% (n = 190,000);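 active means thallium flux slope and its plate-corrected score both differing from the plate sample mean at a set confidence after two filtering rounds, in either direction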;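 further: slope of fluorescence scaled to starting intensity during 10 to 20 s after thallium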
Active calls of the source: *; nt = not tested or not shown. In the library only some 5.5% were active in any assay of this set; here they are far more common.

SMILES | RAM network inh | WT yeast gro inh | Yeast growth inh | Yeast lifespan up | KCC2 mod
COc1ccc(NS(=O)(=O)c2cc(NC(=O)c3ccc(F)cc3)ccc2OC)cc1 | 7 | -12 | -24 | 9 | -0.76
COc1ccc(OC)c(S(=O)(=O)Nc2ccc(Oc3ccccc3)cc2)c1 | 5 | 63* | 4 | -16 | -0.35
O=C1CCC(=O)N1CCSC(=S)N1CCSCC1 | nt | nt | nt | nt | 0.071
CCOC(=O)c1nn(-c2ccc(F)cc2)c2c1CC/C2=C/c1ccccc1 | 6 | -9 | -46 | -2 | 1.5
CCCN1CCN(c2ncnc3scc(C4COc5ccccc5O4)c23)CC1 (configuration not stated) | 2 | 58* | nt | nt | -1.1
Cc1nc(NC2=NCN(CC3CCCO3)CN2)nc2ccccc12 (configuration not stated) | nt | nt | nt | nt | 0.323
COc1cccc(Nc2c3c(nc4c(-c5ccccc5)c(C)nn24)CCC3)c1 | 1 | 67* | -29 | 3 | 1.4
CCCCn1cnc2sc(-c3ccccc3)cc2c1=O | 0 | -7 | -25 | -26 | nt
Cc1[nH]c(=O)[nH]c(=O)c1S(=O)(=O)NCC12CC3CC(CC(C3)C1)C2 | 3 | 18 | -52 | 7 | 0.36
CCC(NS(=O)(=O)c1c(C)[nH]c(=O)[nH]c1=O)C12CC3CC(CC(C3)C1)C2 (configuration not stated) | 0 | 64* | -38 | -8 | 0.056
COc1cccc(NC(=O)CSc2nnc(-c3cccc(OC(C)C)c3)n2N)c1 | 11* | 3 | -40 | -6 | -0.45
Cc1cc(N=Cc2c(O)ccc3ccccc23)no1 | 0 | 0 | -13 | 43* | -0.38
CC(=O)Nc1ccc(S(=O)(=O)NCCC(=O)OCCN2C(=O)c3ccccc3C2=O)cc1 | 0 | 73* | -34 | -17 | -0.095
CC(C)NS(=O)(=O)c1ccc(CCC(=O)N2CCC(C(N)=O)CC2)cc1 | 0 | -12 | nt | nt | -0.85
CC1=C(C#N)C(=O)NC(C)(C)C1 | 0 | -13 | -9 | -12 | nt
C[C@]1(C(=O)NCCCNc2ncc(C(F)(F)F)cc2Cl)C=C[C@@H](Cc2ccccc2)N1C(=O)c1ccccc1 | 5 | 75* | -32 | 16 | -0.68
COc1ccc(NS(=O)(=O)c2ccc3c(c2)Cc2ccccc2-3)cn1 | 3 | 60* | -41 | -3 | -0.94
O=C1C2C3C=CC(C3)C2C(=O)N1CCCCCCN1C(=O)C2C3C=CC(C3)C2C1=O (configuration not stated) | -1 | 2 | nt | nt | -0.86
COc1ccccc1-n1cnc2sc(-c3ccccc3)cc2c1=O | 5 | 75* | 5 | -25 | 0.065
N#CCCC(CCC#N)C1=NCCc2ccccc21 | nt | nt | nt | nt | 0.027
COc1ccc(OC)c(S(=O)(=O)Nc2c(C)cccc2C)c1 | 1 | 5 | nt | nt | -0.37
CC1=C(C#N)C(=O)N(C)C(C)(C)C1 | 1 | -3 | -10 | -17 | 2.8*
CN(C)/C=N/C1=C(C#N)C(c2cccs2)c2ccc3ccccc3c2O1 (configuration not stated) | 3 | 19 | nt | nt | 1.2
Cc1ccc(S(=O)(=O)CCC(=O)OCn2nnc3ccccc3c2=O)cc1 | 2 | -3 | nt | nt | -0.22
O=C1Nc2cc3c(cc2C1=O)sc1ccccc13 | nt | nt | nt | nt | 1.03
SMILES | RAM network inh | WT yeast gro inh | Yeast growth inh | Yeast lifespan up | KCC2 mod
COc1cc(NC(=O)c2ccccc2Cl)ccc1NC(=O)c1cccs1 | 4 | 11 | nt | nt | -0.085
CC(C)(C)C(=O)N1CCN(c2ccc(Cl)cc2[N+](=O)[O-])CC1 | -1 | 32 | -16 | 7 | 1.1
COc1cccc(C(=O)NC(=S)N2CCN(c3ccc(C(F)(F)F)cc3[N+](=O)[O-])CC2)c1 | 4 | -7 | -44 | -4 | 8.8*
CCCc1nn(C)c(C(=O)Nc2ccc3ccccc3c2)c1Cl | 11* | 9 | -28 | 0 | -0.25
COC(=O)CSc1nc(N)c2c3c(sc2n1)CCCC3 | 2 | -14 | -35 | -8 | -0.49
CSc1nnc(NC(=O)c2cc(=O)c3cc(C)cc(C)c3o2)s1 | nt | nt | nt | nt | 0.00653
CN(c1cccc(NC(=O)CN(c2cccc(Cl)c2)S(=O)(=O)c2ccc(Cl)cc2)c1)S(C)(=O)=O | 6 | -5 | -32 | 4 | 0.087
CCOC(=O)c1nnc(-c2ccccc2)nc1Sc1ccccc1Cl | 11* | 8 | -62 | -3 | -0.47
Cn1cc(/C=C2\SC(=S)N(NC(=O)c3ccccc3Cl)C2=O)c2ccccc21 | 4 | -2 | -50 | 5 | -5.3*
C/C(=N\NC(=S)NC(C)C)c1ccc(Cl)s1 | -1 | 25 | -2 | -6 | 24*
CCOC(=O)c1sc2nc(CC(=O)OC)nc(NCc3ccco3)c2c1C | 11* | -10 | -40 | -15 | -0.91
N#C/C(=N\Nc1ccccc1F)c1nc(-c2ccccc2)cs1 | 9.8* | 6 | nt | nt | -0.18
O=C(c1cnn2c(C(F)F)cc(-c3ccccc3)nc12)N1CCc2ccccc2C1 | 2 | 78* | nt | nt | -2
NC(=O)C1CCN(C(=O)c2ccc(Oc3cc(Cl)cc(Cl)c3)o2)CC1 | nt | nt | nt | nt | -0.261
Nc1nc2ccc(S(=O)(=O)N3CCCCC3)cc2s1 | 4 | 70* | 2 | -4 | 0.59
COc1ccc2c(c1OC)C(=O)N1N=C(c3ccc(O)cc3)CC21 (configuration not stated) | 1 | 13 | -53 | -12 | nt
Fc1cccc(-c2cc3nc4c(c(N5CCOCC5)n3n2)CCCC4)c1 | -1 | -1 | 14 | -24 | -3.1
CC(=O)Nc1ccc(NC(=O)CSc2nnc(-c3ccccc3)n2Cc2ccc3c(c2)OCO3)cc1 | 8.6* | 66* | -48 | -7 | -1.1
CCOc1cccc(-c2nnc(SCC(=O)Nc3cc(OC)cc(OC)c3)n2N)c1 | 1 | 13 | -51 | -11 | nt
Cc1ccc(O)c(C(=O)c2cnc3c(c2)COc2ccc(C)cc2-3)c1 | 8.7* | 45 | -38 | nt | 0.26
Cc1cccc(-c2nsc(SCC(=O)c3ccc(Cl)cc3)n2)c1 | 3 | 37 | -6 | 0 | 2
CCOc1ccc2c(c1)OC(c1ccc(C)cc1)(C(F)(F)F)NC2=O (configuration not stated) | 2 | 60* | -13 | 7 | 1.7
COc1ccc2c(c1)-c1nc(NC(=O)c3cccs3)sc1CC2 | 3 | 72* | -52 | -17 | -0.065
CCOc1ccc(C(C)=O)cc1COc1ccc(-n2cnnn2)cc1 | 8.7* | -14 | -27 | -20 | -0.0093
CCOC(=O)c1ccc(N=C2SC(C(=O)NCCc3ccccc3)CC(=O)N2C)cc1 (configuration not stated) | 9.5* | 2 | nt | nt | -1.5
Cc1ccccc1NC(=S)N(Cc1ccco1)C(C)c1cccs1 (configuration not stated) | 0 | 32 | nt | nt | 0.23
CCOC(=O)c1cc(CC)sc1NC(=O)c1cc(OC)c(OC)c(OC)c1 | 11* | -3 | -104 | -9 | nt

From PubChem
